Bioassay records deposited in PubChem BioAssay by Sanford-Burnham Center for Chemical Genomics.
SENP7 inh – inhibitors of human SENP7 protease. AID 434973. inhibition, % at 5 µM. 1.5% of 330,000 active. recombinant SENP7, Z-RLRGG-aminoluciferin luminescence, 40 min. Q9BQF6;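 active = inhibition above about 50% at the single test dose, limit read from the data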;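 note: plate controls were DMSO with enzyme for no effect and no enzyme buffer wells for full effect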
Target sequence (Q9BQF6 706-1050 limits assumed): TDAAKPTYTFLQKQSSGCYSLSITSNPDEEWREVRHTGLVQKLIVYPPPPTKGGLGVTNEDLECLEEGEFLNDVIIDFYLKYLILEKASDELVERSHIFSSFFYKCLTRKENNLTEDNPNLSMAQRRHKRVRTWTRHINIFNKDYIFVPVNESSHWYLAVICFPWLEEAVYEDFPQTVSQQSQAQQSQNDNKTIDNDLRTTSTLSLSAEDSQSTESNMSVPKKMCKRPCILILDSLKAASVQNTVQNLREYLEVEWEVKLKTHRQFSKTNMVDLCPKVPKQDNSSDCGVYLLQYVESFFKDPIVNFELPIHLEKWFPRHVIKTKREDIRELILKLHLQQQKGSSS
SENP8 block-1 – SENP8 (human) protease inhibition | 0.64% of 360,000 active | Q96LD8 | inhibition, % at 20 µM | recombinant SENP8, Nedd8 substrate fluorescence | AID 602440; in the data active = inhibition mostly above about 40%, no sharp cut-off; inactive = mostly below about 27%
Target sequence (Q96LD8 whole entry, looked up): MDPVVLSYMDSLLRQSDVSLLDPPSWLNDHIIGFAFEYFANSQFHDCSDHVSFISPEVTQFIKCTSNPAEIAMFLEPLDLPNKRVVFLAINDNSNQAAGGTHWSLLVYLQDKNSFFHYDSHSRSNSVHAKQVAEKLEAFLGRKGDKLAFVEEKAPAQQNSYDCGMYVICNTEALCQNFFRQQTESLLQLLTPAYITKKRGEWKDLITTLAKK
SENP8 block-2 – SENP8 protease inhibition; Q96LD8; purified SENP8, Z-RLRGG-aminoluciferin cleavage, luminescence; inhibition, % at 10 µM; 1.2% of 330,000 active; in the data active = inhibition above about 50%
UBC13 polyUb – blocks human UBC13 polyubiquitin chain formation; AID 485273; inhibition, % at 20 µM; TR-FRET; 0.47% of 330,000 active; P61088; in the data active = inhibition above about 45%, passing the limit was not always enough
Apaf-1 inh – blocks human Apaf-1 apoptosome activity; AID 489030; inhibition, % at 20 µM; reconstituted apoptosome caspase-3 activity, DEVD-Rh110 fluorescence; 0.71% of 330,000 active; O14727; active = inhibition of at least 40% at 20 µM;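 note: plate controls were DMSO wells for no effect and DEVD-CHO caspase inhibitor wells for full effect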
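Material: biochemical Apaf-1 apoptosome reconstitution. Medium: Hepes buffer, pH 7.5. Also added: cytochrome c activation, bis-DEVD rhodamine 110 substrate. Timing: 30 min compound preincubation, 50 min activation, room temperature. Measured by: rhodamine 110 fluorescence at Ex 480/Em 540 nm.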
SENP6 block – SENP6 protease inhibition | inhibition, % at 10 µM | Recombinant SENP6 catalytic domain, aminoluciferin luminescence | 1.8% of 330,000 active | Q9GZR1;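 active = inhibition above about 50% at the single tested dose, limit read from the data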;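 note: plate controls were DMSO wells with enzyme for no effect and DMSO wells lacking enzyme for full effect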
SENP8 conf – human SENP8 inhibition, confirmed; shares compounds with SENP7 inh; 40% of 6,200 active; Recombinant SENP8, Z-RLRGG-aminoluciferin luminescence, 60 min; inhibition, % at 12.5 µM; AID 488912;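 active = mean inhibition across replicates above about 50%, limit read from the data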
SENP6 confirm – confirmation of human SENP6 protease inhibitors | inhibition, % at 12.5 µM | 58% of 6,200 active | shares compounds with SENP7 inh | recombinant SENP6, Z-RLRGG-aminoluciferin luminescence
SENP7 conf – confirmation of human SENP7 protease inhibitors; inhibition, % at 12.5 µM; recombinant SENP7, Z-RLRGG-aminoluciferin luminescence, 40 min; 69% of 6,200 active; shares compounds with SENP7 inh
Casp3 SENP sel – caspase-3 inhibition (SENP selectivity assay); purified caspase-3, Z-DEVD-aminoluciferin luminescence, 60 min; AID 488918; shares compounds with SENP7 inh; 60% of 6,200 active; inhibition, % at 12.5 µM;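 active = mean inhibition above about 50%, limit read from the data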;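 note: plate controls were enzyme with DMSO for no effect and wells without caspase-3 for full effect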
Luc interf – counter-screen for SENP inhibitors: luminescence interference | shares compounds with SENP7 inh | Pre-incubated SENP8/Z-RLRGG-aminoluciferin, luciferase luminescence interference | inhibition, % at 12.5 µM | 39% of 6,200 active | AID 488919;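 active = mean inhibition above about 50% when retested at one dose, limit read from the data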;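 note: plate controls were DMSO wells with completed reaction for no effect and substrate without enzyme for full effect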
Starred values were filed as active, the others as inactive; · = not tested or not shown. Shown are actives, neighbours in structure and some others; about 3% of the full set was active somewhere.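 Rule for the calls, unless noted: active = mean inhibition above about 50% in the one-dose retest (limit read from the data); inactive = the rest.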

SMILES	SENP7 inh	SENP8 block-1	SENP8 block-2	UBC13 polyUb	Apaf-1 inh	SENP6 block	SENP8 conf	SENP6 confirm	SENP7 conf	Casp3 SENP sel	Luc interf
O=C(O)c1ccc(N2CCCCC2)cc1O	0	11	1	6	-8	7	·	·	·	·	·
COc1ccc(O)c(/C=N/n2c(-c3ccco3)csc2=Nc2cccnc2)c1	-3	-42	-9	4	-3	12	·	·	·	·	·
CCNC(=S)NNC(=O)c1cc(-c2cccc(OCC)c2)nc2ccccc12	-5	-64	-2	-9	-15	-7	·	·	·	·	·
O=C(Nc1cccnc1Cl)c1noc2c1CCc1ccccc1-2	65*	15	-5	9	-21	31	3	7	24	20	7
COc1ccccc1/C=C/c1ccc2cccc(O)c2n1	29	-113	51*	-12	26	81*	6	72*	92*	57*	37
O=C(O)c1ccc(Nc2ccc([N+](=O)[O-])c3nonc23)cc1	68*	32	81*	-402	4	85*	89*	85*	97*	72*	82*
Cc1ccc(Nc2n[nH]c(C)c2[N+](=O)[O-])cc1C	33	26	42	-17	2	58*	23	42	84*	53*	3
COc1ccc2c(c1OC)C(=O)OC2Nc1nc(-c2cc3cc([N+](=O)[O-])ccc3oc2=O)cs1 (centres undefined)	65*	11	52*	-15	-3	60*	-7	-9	2	22	5
Cc1cc(C)cc(N2CCCn3c2nc2c3c(=O)n(CC(=O)OCc3ccccc3)c(=O)n2C)c1	55*	-4	1	0	21	9	-17	-9	-15	1	-9
C[C@@H](NC(=O)Cn1ccc(NC(=O)OCc2ccccc2)nc1=O)c1cccc2ccccc12	-1	19	-7	-4	34	3	·	·	·	·	·
Cc1oc(-c2ccccc2)nc1CS(=O)CC(=O)NC1CCCCCC1 (centres undefined)	-7	-4	-8	-6	4	-2	·	·	·	·	·
O=C(N/N=C/c1ccc(OC2CSC2)cc1)c1ccccc1	0	15	52*	-2	2	62*	7	3	10	25	-6
OCCN1CCN(CC/C=C2/c3ccccc3CSc3ccccc32)CC1	-3	24	4	8	-1	-14	·	·	·	·	·
O=C(COc1ccc(Br)cc1)NCC1COc2ccccc2O1 (centres undefined)	-4	8	5	-2	3	4	·	·	·	·	·
Cc1c(O)ccc(C(=O)CN2CCN(Cc3ccccc3)CC2)c1O	59*	-14	-1	2	-4	-21	-12	-1	-9	-4	-3
CCOc1ccc(OCC(=O)Nc2nccs2)cc1	98*	18	95*	4	12	97*	97*	97*	102*	98*	88*
Cc1ccnc(N/C=C/C(=O)c2ccc(Br)cc2)c1	96*	-202	87*	4	6	88*	26	40	60*	54*	18
COc1ccccc1CCNC(=O)C(=O)NCC1OCCN1S(=O)(=O)c1cc(F)ccc1F (centres undefined)	-5	11	8	8	1	-14	·	·	·	·	·
CCOc1ncccc1C(=O)OCC(=O)NC1CCCCC1	4	2	6	0	-10	-2	·	·	·	·	·
Cc1cc(C)c2nc(NC(=O)c3ccco3)sc2c1	80*	-214	80*	15	6	76*	11	73*	92*	61*	16
COc1cc(N/N=C/c2ccc(N(C)C)cc2)ncn1	97*	-389	93*	8	0	96*	70*	81*	94*	78*	23
COc1ccc(-c2cc(=O)c3c(O)cc(O)cc3o2)cc1	85*	25	68*	-2	9	84*	24	52*	64*	75*	17
O=C(c1ccc(Cl)s1)N1CCN(S(=O)(=O)c2ccc(Cl)cc2)CC1	-1	9	1	9	4	13	·	·	·	·	·
O=C(CSc1ncnc2c1cnn2-c1cccc(Cl)c1)NCC1CCCO1 (centres undefined)	6	-20	87*	5	16	89*	-5	26	17	45	10
Cc1cc2ccccc2c(=O)[nH]1	-1	-62	1	4	-18	-2	·	·	·	·	·
SMILES	SENP7 inh	SENP8 block-1	SENP8 block-2	UBC13 polyUb	Apaf-1 inh	SENP6 block	SENP8 conf	SENP6 confirm	SENP7 conf	Casp3 SENP sel	Luc interf
c1ccc2nc3c(nc2c1)[nH]c1ccccc13	75*	-214	60*	-24	14	29	22	71*	92*	76*	15
O=C1CCC(C(=O)N2CCN(c3ccccc3)CC2)CN1CC1CCCCC1 (centres undefined)	2	1	2	-24	10	4	·	·	·	·	·
COc1ccc(-c2cccc(C(=O)Nc3cccc(C(=O)O)c3)c2)cc1	59*	0	53*	-6	4	84*	69*	83*	96*	20	77*
O=C(Nc1cc(C(F)(F)F)ccc1-n1cncn1)c1cn2ccccc2n1	0	-66	6	-7	4	-4	·	·	·	·	·
Cc1ccc(C2CC(c3ccccc3)=NN2c2ccccc2)o1 (centres undefined)	55*	-386	7	19	8	43	3	1	6	5	2
O=C(Nc1ccon1)c1cc2c(s1)CCCCCC2	-2	17	-6	-9	6	13	·	·	·	·	·
Cc1cc(C)nc(SCCN2CCCCC2)n1	6	9	4	6	-10	-5	·	·	·	·	·
Cc1cc(C)n(CCc2nc(-c3ccc(-c4ccccc4)cc3)cs2)n1	80*	4	19	7	0	83*	27	50	68*	36	21
O=C(c1cc(-c2ccc(Cl)cc2Cl)on1)N1CCCC1	75*	10	78*	6	12	87*	-8	45	51*	30	48
CCOC(CNC(=O)c1nnc(Cc2cc(OC)c(OC)c(OC)c2)o1)OCC	7	10	4	-10	0	-1	·	·	·	·	·
O=C(Nc1ccc(Nc2ccccc2)cc1)c1ccc(Cl)cc1Cl	0	18	0	-4	16	-14	·	·	·	·	·
